The record followed here is ChEMBL document CHEMBL4152354, “A reusable magnetic nickel nanoparticle based catalyst for the aqueous synthesis of diverse heterocycles and their evaluation as potential anti-bacterial agent” (2018).

Common to all, as to format: functional
The test system of experiment [1] is Streptococcus pyogenes. As to the kind of experiment: Antibacterial activity against Streptococcus pyogenes MTCC 1925 assessed as zone of inhibition at 100 uL after 24 hrs by agar well-diffusion method. In short, it runs like this:
(§1)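 Mueller-Hinton agar plates swabbed with a bacterial suspension adjusted to 1.5×10^8 CFU/ml. Each 5 mm well received 100 µl of compound, and plates were incubated at 37°C for 24 h. Chloramphenicol (30 mcg) was the positive control and DMSO the negative control. Inhibition zones around wells were measured manually, in triplicate.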
(A growth-free zone around the sample is the usual read-out of agar diffusion tests.)

The test system of experiment [2] is Salmonella enterica. As to the kind of experiment: Antibacterial activity against Salmonella enterica MTCC 735 assessed as zone of inhibition at 100 uL after 24 hrs by agar well-diffusion method.
Experiment [3] relates to Escherichia coli. Description: Antibacterial activity against Escherichia coli MTCC 730 assessed as zone of inhibition at 100 uL after 24 hrs by agar well-diffusion method. In short, it runs like this:
as §1

The test system of experiment [4] is Bacillus cereus. As to the kind of experiment: Antibacterial activity against Bacillus cereus MTCC 430 assessed as zone of inhibition at 100 uL after 24 hrs by agar well-diffusion method. In short, it runs like this:
as §1

For experiment [5], the system named is Klebsiella pneumoniae. Description: Antibacterial activity against Klebsiella pneumoniae MTCC 109 assessed as zone of inhibition at 100 uL after 24 hrs by agar well-diffusion method. The gist of the method: as §1

As for `CC1(C)CC(=O)C(C(C2=C(O)CC(C)(C)CC2=O)c2ccc(Cl)cc2)=C(O)C1`, the inhibition zone (IZ) in experiment [1], in experiment [2], in experiment [3], in experiment [4] and in experiment [5] was 0 mm in each case.

As to `CN(C)c1ccc(C(C2=C(O)CC(C)(C)CC2=O)C2=C(O)CC(C)(C)CC2=O)cc1`, the inhibition zone (IZ) in experiment [1], in experiment [2], in experiment [3], in experiment [4] and in experiment [5] was 0 mm each time.

Consider `CC1(C)CC(=O)C(C(C2=C(O)CC(C)(C)CC2=O)c2cccc(F)c2)=C(O)C1`, for which the inhibition zone (IZ) in experiment [1], in experiment [2], in experiment [3], in experiment [4] and in experiment [5] was 0 mm each time.

Take `Cc1ccc(C(C2=C(O)CC(C)(C)CC2=O)C2=C(O)CC(C)(C)CC2=O)cc1`: the inhibition zone (IZ) in experiment [1], in experiment [2], in experiment [3], in experiment [4] and in experiment [5] was 0 mm each time.

With `COc1ccc(C(C2=C(O)CC(C)(C)CC2=O)C2=C(O)CC(C)(C)CC2=O)cc1OC`, the inhibition zone (IZ) in experiment [1], in experiment [2], in experiment [3], in experiment [4] and in experiment [5] was 0 mm in each case.

In the case of `COc1cc(C(C2=C(O)CC(C)(C)CC2=O)C2=C(O)CC(C)(C)CC2=O)cc(OC)c1OC`, the inhibition zone (IZ) in experiment [1], in experiment [2], in experiment [3], in experiment [4] and in experiment [5] was 0 mm each time.

Turning to `CCC(C1=C(O)CC(C)(C)CC1=O)C1=C(O)CC(C)(C)CC1=O`, the inhibition zone (IZ) in experiment [1], in experiment [2], in experiment [3], in experiment [4] and in experiment [5] was 0 mm in each case.

In the case of `CC1(C)CC(=O)C(C(C2=C(O)CC(C)(C)CC2=O)c2ccc([N+](=O)[O-])cc2)=C(O)C1`, the inhibition zone (IZ) in experiment [1] is 0 mm; in experiment [2], 0 mm; in experiment [3], 0 mm; in experiment [4], 15 mm; in experiment [5], 14 mm.

Take `CCOc1ccc(C(C2=C(O)CC(C)(C)CC2=O)C2=C(O)CC(C)(C)CC2=O)cc1`: the inhibition zone (IZ) in experiment [1], in experiment [2], in experiment [3], in experiment [4] and in experiment [5] was 0 mm throughout.

As to `CC1(C)CC(=O)C(C(C2=C(O)CC(C)(C)CC2=O)c2ccccc2)=C(O)C1`, the inhibition zone (IZ) in experiment [1], in experiment [2], in experiment [3], in experiment [4] and in experiment [5] was 0 mm throughout.

`CC1(C)CC(=O)C(C(C2=C(O)CC(C)(C)CC2=O)c2ccc(Br)cc2)=C(O)C1`: the inhibition zone (IZ) in experiment [1] turned out to be 10 mm; in experiment [2], 0 mm; in experiment [3] it was 11 mm; in experiment [4], 11 mm; in experiment [5], 11 mm.
